Here are results for 3 compounds from ChEMBL document CHEMBL1147858, “Short-chain 3-ketoceramides, strong apoptosis inducers against human leukemia HL-60 cells” (Bioorg Med Chem, 2007).

Common to all, as to assay type: functional, cell-based
What all share (conditions): Homo sapiens

The subject of experiment [1] is HL-60. The experiment is described as follows: Effect on apoptosis in HL60 cells assessed as caspase-3 activation at 5 uM by Western blot analysis. A digest of the protocol:
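HL-60 cells exposed 2–6 h (also 30–90 min) to compound, ethanol vehicle (final EtOH 0.1%); cells pelleted, PBS-washed twice, lysed in urea/SDS/β-mercaptoethanol buffer, boiled 3 min, run on 14% SDS-PAGE, PVDF blot probed with rabbit polyclonal anti-caspase-3 and alkaline phosphatase-coupled goat anti-rabbit; pro- versus active caspase-3 bands read.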
On the technique in general: Immunoblotting shows a protein as a band on a membrane.

The test system of experiment [2] is HL-60. The experiment can be described thus: Antileukemic effect against HL60 cells assessed as cell survival at 1 uM after 6 hrs by MTT assay relative to C2-Cer. In outline: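 Serum-free RPMI 1640 HL-60 suspension (0.4–1 × 10^6 cells/mL after two washes), […] per well; compounds added from ethanol stocks (1–20 mM), final EtOH 0.1%, vehicle control 0.1% EtOH; 6 h exposure; MTT (10 µL of 5 mg/mL) added 2 h before end; formazan dissolved with 0.04 M HCl in isopropanol.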

Experiment [3] has as its system HL-60. The experiment can be described thus: Effect on apoptosis in HL60 cells assessed as mitochondrial cytochrome C release at 5 uM by Western blot analysis. A digest of the protocol: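 HL-60 cells (6 × 10^6 cells/mL) treated for various periods, ethanol vehicle; PBS-washed, Dounce-homogenized in HEPES/KCl/EDTA/EGTA/DTT buffer with protease inhibitors; 1000g spin removes nuclei/heavy membranes, mitochondria-rich fraction pelleted, supernatant spun at 100,000g for cytosol; both fractions immunoblotted with anti-cytochrome c.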

The test system of experiment [4] is HL-60. The experiment is described as follows: Induction of apoptosis in HL60 cells assessed as DNA fragmentation at 5uM. A digest of the protocol:
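HL-60 cells (2 × 10^6 cells/2 mL) exposed for various periods, ethanol vehicle; lysed in Tris/EDTA/0.5% Triton X-100, soluble lysate treated with RNase A (0.2 mg/mL, 1 h, 37 °C) then proteinase K (0.2 mg/mL, 50 °C, 30 min); DNA isopropanol-precipitated overnight at −20 °C, run on 2.0% agarose at 50 V, ethidium bromide stained, UV visualized.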

Structures are written as SMILES. Activity calls are given as the source filed them. The rule behind the calls is not given here.

As to `CCCCCCCCCCC/C=C/C=C/C(=O)[C@H](CO)NC(C)=O`, the result in the experiment on HL-60 [1] and with HL-60 [3] was Active. Moreover, the result in the experiment with HL-60 [2] was inactive.
Take `CCCCCCCCCCCCC/C=C/C(=O)[C@H](COC)NC(C)=O`: the outcome in the experiment on HL-60 [1], in the experiment with HL-60 [2], in the experiment with HL-60 [3] and in the experiment on HL-60 [4] was Active.
Regarding `CCCCCCCCCCCCC/C=C/C(=O)[C@H](CO)NC(C)=O`, the outcome with HL-60 [1], with HL-60 [2], in the experiment on HL-60 [3] and in the experiment with HL-60 [4] was Active.
